Experiment [1] is described as follows: Reversible drug reactivity against cysteine in PBS buffer by NMR assay. The method in brief:
(§1)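 Warhead reactivity toward cysteine was tracked by NMR, measuring the amount of warhead remaining in solution over time. Cysteine was used at 10x the warhead concentration, giving pseudo-first-order conditions. The rate constant is the gradient of the fitted line. Runs were at pH 7.4 and also at pH 9.8. Two warheads were run in triplicate and averaged; the others were run once.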

Experiment [2] can be described thus: Drug reactivity against serine in PBS buffer by NMR assay. In short, it runs like this:
(§2)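 NMR time-course following the warhead in solution with serine, with the amino acid at 10x the warhead concentration (pseudo-first-order). Run at pH 7.4. The rate constant was taken from the gradient of the line. Single determinations.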

Experiment [3] can be described thus: Drug reactivity against cysteine in PBS buffer by NMR assay. In short, it runs like this: as §1
Experiment [4] in a line: Reversible drug reactivity against serine in PBS buffer by NMR assay. The method in brief:
as §2

Experiment [5] can be described thus: Irreversible drug reactivity against serine in PBS buffer by NMR assay. The method in brief:
as §2

Experiment [6] is described as follows: Irreversible drug reactivity against cysteine in PBS buffer by NMR assay. The method in brief: as §1
Experiment [7] can be described thus: Drug reactivity against cysteine in PBS buffer assessed as half life by NMR assay.
Experiment [8] can be described thus: Drug reactivity against cysteine in PBS buffer assessed as rate constant by NMR assay. The method in brief: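 Warhead reacted in solution with cysteine held at 10x the warhead concentration, giving pseudo-first-order kinetics. Remaining warhead was followed over time by NMR, and the rate constant was taken from the gradient of the line. Runs were at pH 7.4 and also at pH 9.8. Two warheads were run in triplicate and averaged; all others were run once.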

Activity calls are given as the source filed them. No cut-off for these calls is given here.

Consider `O=C(c1ccccc1)C(F)(F)F`, for which the result in experiment [1] and in experiment [4] was Active. Moreover, the outcome in experiment [2] and in experiment [3] was inactive.

As for `N#Cc1ncccn1`, the result in experiment [1], in experiment [2], in experiment [3] and in experiment [4] was Active.

`O=C1CCN1c1ccccc1`: the result in experiment [2] and in experiment [3] was inactive. The outcome in experiment [5] and in experiment [6] was Active.

For `N#Cc1ccccc1`, the result in experiment [1] and in experiment [4] was Active. For the same compound, the outcome in experiment [2] and in experiment [3] was inactive.

In the case of `OB1OCc2ccccc21`, the outcome in experiment [1] and in experiment [4] was Active. The result in experiment [2] and in experiment [3] was inactive.

Turning to `O=C1CC(c2ccccc2)N1` (stereo not drawn), the outcome in experiment [2] and in experiment [3] was inactive. Moreover, the outcome in experiment [5] and in experiment [6] was Active.

For the compound `N#Cc1ccccn1`, the outcome in experiment [1] and in experiment [4] was Active. The outcome in experiment [2] and in experiment [3] was inactive.

For the compound `C=CC(=O)c1ccccc1`, the result in experiment [1], in experiment [2], in experiment [3] and in experiment [4] was Active.

With `O=S(=O)(F)c1ccccc1`, the outcome in experiment [2] and in experiment [3] was Active.

Regarding `CN(C)C/C=C/C(=O)Nc1ccccc1`, the result in experiment [1], in experiment [2], in experiment [3] and in experiment [4] was Active.

As to `C#CC(=O)c1ccccc1`, the result in experiment [1], in experiment [2], in experiment [3] and in experiment [4] was Active.

As to `CC1(C)S[C@@H]2[C@H](N)C(=O)N2[C@H]1C(=O)O`, the outcome in experiment [2] and in experiment [3] was inactive. Moreover, the result in experiment [5] and in experiment [6] was Active.

As to `C=CS(=O)(=O)Nc1ccccc1`, the T1/2 in experiment [7] amounted to 17.2 min. The outcome in experiment [1], in experiment [2], in experiment [3] and in experiment [4] was Active. The K in experiment [8] was found to be 6.73 ×10⁻⁴ /s.

As to `C=CC(=O)Nc1ccccc1`, the outcome in experiment [1], in experiment [2], in experiment [3] and in experiment [4] was Active. In addition, the K in experiment [8] worked out at 8.38 ×10⁻⁵ /s.

As to `c1ccc(C2CO2)cc1` (stereo not drawn), the outcome in experiment [1], in experiment [2], in experiment [3] and in experiment [4] was Active.

As to `COC(=O)Nc1ccccc1`, the outcome in experiment [2] and in experiment [3] was Active.

Values taken from ChEMBL document CHEMBL4392853, “Characterising covalent warhead reactivity” (Bioorg Med Chem, 2019).
